In ChEMBL document CHEMBL1143104, “Identification and characterization of pyrrolidine diastereoisomers as potent functional agonists and antagonists of the human melanocortin-4 receptor” (Bioorg Med Chem Lett, 2008):
Calls of active or inactive are those of the source. No cut-off for these calls is given here.

What was measured:
Melanocortin receptor 4 [1] = molecular target: T1, Melanocortin receptor 4 (Homo sapiens, UniProt P32245); assay: Intrinsic activity at human MC4 receptor expressed in CHO cells assessed as accumulation of cAMP production relative to alphaMSH; type: functional, cell-based
Procedure, shortened: (§1)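 CHO cells transfected with human MC4R were stimulated by compound and accumulated cAMP was measured by ELISA. Intrinsic activity is expressed relative to α-MSH. Representative experiments were run 2–8 times.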

Melanocortin receptor 4 [2] = molecular target: T1, Melanocortin receptor 4; assay: Displacement of [125I]NDP-MSH from human MC4 receptor expressed in HEK293 cells; type: cell-based
Procedure, shortened: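 HEK293 cells expressing human MC4R, radioligand competition binding with [125I]-NDP-MSH. Ki values are the average of two or more independent measurements.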

Melanocortin receptor 4 [3] = molecular target: T1, Melanocortin receptor 4; assay: Agonist activity at human MC4 receptor expressed in CHO cells assessed as accumulation of cAMP production; type: functional, cell-based; procedure, shortened: as §1
Melanocortin receptor 4 [4] = molecular target: T1, Melanocortin receptor 4; assay: Antagonist activity at human MC4 receptor expressed in CHO cells assessed as inhibition of alpha-MSH-stimulated cAMP production; type: functional, cell-based
Procedure, shortened: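 CHO cells transfected with human MC4R were tested for dose-dependent inhibition of α-MSH-stimulated cAMP accumulation, measured by ELISA. IC50 was derived. Representative experiments were run 2–8 times.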

Rattus norvegicus [5] = assay: Suppression of food intake in ip dosed DIO rat after 24 hrs relative to control; type: functional, organism-based
Procedure, shortened: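 Male DIO rats were food-deprived overnight and on the test day. They were dosed ip at 3, 10 or 30 mg/kg in sterile water, and food was returned 1 h later. Cumulative intake was measured at set intervals over 24 h and compared with vehicle-treated rats.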

Rattus norvegicus [6] = assay: Reduction of body weight in po dosed DIO rat; type: functional, organism-based
Procedure, shortened: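 Male DIO rats, separate groups, dosed orally once daily 1 h before lights out for 7 days with vehicle, fenfluramine, or 3, 10 or 30 mg/kg test article. Body weight and spillage-corrected food intake were recorded daily and compared with vehicle-treated controls.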

T1 sequence (P32245 whole entry): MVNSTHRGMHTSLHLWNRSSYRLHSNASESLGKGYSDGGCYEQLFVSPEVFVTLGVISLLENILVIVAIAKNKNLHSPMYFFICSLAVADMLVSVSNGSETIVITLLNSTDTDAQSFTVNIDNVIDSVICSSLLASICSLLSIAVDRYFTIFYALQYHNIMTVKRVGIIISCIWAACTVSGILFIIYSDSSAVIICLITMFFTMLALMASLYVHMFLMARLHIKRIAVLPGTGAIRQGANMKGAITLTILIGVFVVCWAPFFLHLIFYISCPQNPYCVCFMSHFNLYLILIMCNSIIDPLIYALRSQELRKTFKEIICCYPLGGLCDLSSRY

## Cc1ccc(N2CCN(C(=O)[C@@H]3CN(C4CCOCC4)C[C@H]3c3ccc(Cl)cc3)CC2)c([C@@H](NC(=O)CCN)C(C)C)c1
Melanocortin receptor 4 [1]
  Intrinsic activity: 107%
Melanocortin receptor 4 [2]
  Ki: 2.2 nM
Melanocortin receptor 4 [3]
  EC50: 6 nM

## Cc1ccc(N2CCN(C(=O)[C@@H]3CN(C4CCOCC4)C[C@H]3c3ccc(Cl)cc3)CC2)c([C@@H](NC(=O)[C@H](C)N)C(C)C)c1
Melanocortin receptor 4 [1]
  Intrinsic activity: 38%
Melanocortin receptor 4 [2]
  Ki: 1 nM
Melanocortin receptor 4 [3]
  EC50: 5.2 nM

## Cc1ccc(N2CCN(C(=O)[C@H]3CN(C(C)C)C[C@H]3c3ccc(Cl)cc3)CC2)c([C@@H](NC(=O)CCN(C)C)C(C)C)c1
Melanocortin receptor 4 [2]
  Ki: 90 nM

## CC(C)[C@H](NC(=O)CCN(C)C)c1cccc(F)c1N1CCN(C(=O)[C@@H]2CN(C(C)C)C[C@H]2c2ccc(Cl)cc2Cl)CC1
Melanocortin receptor 4 [1]
  Intrinsic activity: 24%
Melanocortin receptor 4 [4]
  IC50: 560 nM
Melanocortin receptor 4 [2]
  Ki: 7.5 nM

## CC(C)[C@H](NC(=O)CCN(C)C)c1cccc(F)c1N1CCN(C(=O)[C@@H]2CN(C(C)C)C[C@H]2c2ccc(F)c(Cl)c2)CC1
Melanocortin receptor 4 [1]
  Intrinsic activity: 78%
Melanocortin receptor 4 [2]
  Ki: 260 nM
Melanocortin receptor 4 [3]
  EC50: 410 nM

## CC(C)[C@H](NC(=O)CCN(C)C)c1cccc(F)c1N1CCN(C(=O)[C@@H]2CN(C(C)C)C[C@H]2c2cccc(Cl)c2)CC1
Melanocortin receptor 4 [2]
  Ki: 370 nM

## CCC(=O)N1C[C@@H](C(=O)N2CCN(c3ccc(C)cc3[C@@H](NC(=O)CCN(C)C)C(C)C)CC2)[C@H](c2ccc(Cl)cc2)C1
Melanocortin receptor 4 [1]
  Intrinsic activity: 129%
Melanocortin receptor 4 [2]
  Ki: 4.6 nM
Melanocortin receptor 4 [3]
  EC50: 27 nM

## Cc1ccc(N2CCN(C(=O)[C@@H]3CN(C4CCOCC4)C[C@H]3c3ccc(Cl)cc3)CC2)c([C@@H](N)C(C)C)c1
Melanocortin receptor 4 [1]
  Intrinsic activity: 36%
Melanocortin receptor 4 [2]
  Ki: 12 nM

## CC(C)[C@H](NC(=O)CCN(C)C)c1cccc(F)c1N1CCN(C(=O)[C@@H]2CN(C(C)C)C[C@H]2c2ccc(F)c(F)c2)CC1
Melanocortin receptor 4 [2]
  Ki: 290 nM

## CC(C)[C@H](NC(=O)CCN(C)C)c1cccc(F)c1N1CCN(C(=O)[C@@H]2CN(C(C)C)C[C@H]2c2cc(F)c(F)c(F)c2)CC1
Melanocortin receptor 4 [2]
  Ki: 250 nM

## Cc1ccc(N2CCN(C(=O)[C@@H]3CN(C4CCOCC4)C[C@H]3c3ccc(Cl)cc3)CC2)c([C@@H](NC(=O)CCN(C)C)C(C)C)c1 (stereo in doubt; 13b)
Melanocortin receptor 4 [2]
  Ki: 1.4 nM
Melanocortin receptor 4 [3]
  EC50: 10 nM

## Cc1ccc(N2CCN(C(=O)[C@@H]3CNC[C@H]3c3ccc(Cl)cc3)CC2)c([C@@H](NC(=O)CCN(C)C)C(C)C)c1
Melanocortin receptor 4 [1]
  Intrinsic activity: 72%
Melanocortin receptor 4 [2]
  Ki: 7.2 nM
Melanocortin receptor 4 [3]
  EC50: 79 nM

## CCNC(C)Cc1cccc(C(F)(F)F)c1 (configuration not stated)
Rattus norvegicus [5]
  Activity: Active
Rattus norvegicus [6]
  Activity: Active

## CNCC(=O)N[C@H](c1cc(C)ccc1N1CCN(C(=O)[C@@H]2CN(C3CCOCC3)C[C@H]2c2ccc(Cl)cc2)CC1)C(C)C
Melanocortin receptor 4 [1]
  Intrinsic activity: 84%
Melanocortin receptor 4 [2]
  Ki: 2.1 nM
Melanocortin receptor 4 [3]
  EC50: 19 nM

## Cc1ccc(N2CCN(C(=O)[C@@H]3CN(C4CCOCC4)C[C@H]3c3ccc(Cl)cc3)CC2)c([C@@H](NC(=O)CN)C(C)C)c1
Melanocortin receptor 4 [1]
  Intrinsic activity: 114%
Melanocortin receptor 4 [2]
  Ki: 2 nM
Melanocortin receptor 4 [3]
  EC50: 9.1 nM

## CC(C)[C@H](NC(=O)CCN(C)C)c1cccc(F)c1N1CCN(C(=O)[C@@H]2CN(C(C)C)C[C@H]2c2ccc(Cl)cc2)CC1
Melanocortin receptor 4 [1]
  Intrinsic activity: 103%
Melanocortin receptor 4 [2]
  Ki: 5.3 nM
Melanocortin receptor 4 [3]
  EC50: 20 nM
